Assay results reported in ChEMBL document CHEMBL4411275, “Design, synthesis and biological evaluation of quinoline-indole derivatives as anti-tubulin agents targeting the colchicine binding site” (Eur J Med Chem, 2019).

What was measured:
[1] = tested on: HepG2; test: Antiproliferative activity against human HepG2 cells after 72 hrs by MTT assay; assay type: functional, cell-based; settings: HepG2, 72 h
Method in brief: (§1)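 Cells preincubated 24 h at 37 °C, 5% CO₂. Compounds added at several concentrations in medium with 0.1% DMSO for 72 h. MTT (5 mg/mL in PBS) then added for 4 h, and optical density read at 490 nm. IC50 taken from dose-response curves; mean ± SD of at least three independent experiments.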

[2] = tested on: HCT-8; test: Antiproliferative activity against human HCT8 cells after 72 hrs by MTT assay; assay type: functional, cell-based; settings: HCT-8, 72 h; method in brief: as §1
[3] = tested on: A549/TR; test: Antiproliferative activity against human taxol-resistant A549/TR cells after 72 hrs by MTT assay; assay type: functional, cell-based; method in brief: as §1
[4] = Drug resistance index, ratio of IC50 for taxol-resistant human A549/TR cells to IC50 for human A549 cells; assay type: functional
Method in brief: (§2)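 Resistant and parental sensitive lines exposed to a range of compound concentrations in medium with 0.1% DMSO for 72 h at 37 °C, 5% CO2, after 24 h pre-culture. MTT added for 4 h, absorbance read at 490 nm. IC50 from dose-response curves, at least three independent experiments. DRI = IC50 resistant / IC50 parental.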

[5] = tested on: K562/VCR; test: Antiproliferative activity against human VCR-resistant K562/VCR cells after 72 hrs by MTT assay; assay type: functional, cell-based; method in brief: as §1
[6] = Drug resistance index, ratio of IC50 for VCR-resistant human K562/VCR cells to IC50 for human K562 cells; assay type: functional
[7] = tested on: K562; test: Induction of apoptosis in human K562 cells after 48 hrs by […]-based flow cytometric analysis; assay type: functional, cell-based
[8] = Antiproliferative activity against human ADR-resistant Bel7402/ADR cells after 72 hrs by MTT assay; assay type: functional; settings: Bel-7402, 72 h; method in brief: as §1
[9] = Drug resistance index, ratio of IC50 for ADR-resistant human Bel7402/ADR cells to IC50 for human Bel7402 cells; assay type: functional; method in brief: as §2
[10] = target: Tubulin (Sus scrofa) (UniProt P02554+P02550); test: Inhibition of [3H]-colchicine binding to biotinylated porcine tubulin at 5 uM after 2 hrs by SPA relative to control; assay type: protein assay
Method in brief: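 Scintillation proximity assay: 0.08 μM [3H]colchicine incubated with biotinylated porcine tubulin (0.5 μg) and test compound for 2 h at 37 °C in 80 mM PIPES pH 6.8, 1 mM EGTA, 10% glycerol, 1 mM MgCl2, 1 mM GTP. Streptavidin SPA beads then added, and bound radioactivity counted by scintillation counter.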

[11] = tested on: K562; test: Cell cycle arrest in human K562 cells assessed as accumulation of cells at G1 phase at 2 nM after 48 hrs by propidium iodide staining-based flow cytometric analysis (reference value: 69.57%); assay type: functional
[12] = tested on: K562; test: Cell cycle arrest in human K562 cells assessed as accumulation of cells at G1 phase at 4 nM after 48 hrs by propidium iodide staining-based flow cytometric analysis (reference value: 69.57%); assay type: functional
[13] = Toxicity in ICR mouse xenografted with […] cells assessed as body weight loss at 20 mg/kg/day, iv for 21 days; assay type: organism-based; settings: in vivo, 504 h
Method in brief: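 H22 cells (1×10^6) implanted s.c. in right flank of male ICR mice (five weeks old), eight per group. Body weight recorded every 2 days during treatment.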

[14] = tested on: K562; test: Induction of apoptosis in human K562 cells at 1 nM after 48 hrs by Annexin-V/propidium iodide staining-based flow cytometric analysis (reference value: 5.96%)
[15] = tested on: K562; test: Induction of apoptosis in human K562 cells at 2 nM after 48 hrs by Annexin-V/propidium iodide staining-based flow cytometric analysis (reference value: 5.96%)
[16] = tested on: K562; test: Induction of apoptosis in human K562 cells at 4 nM after 48 hrs by Annexin-V/propidium iodide staining-based flow cytometric analysis (reference value: 5.96%)
[17] = tested on: H22 (Mus musculus); test: Antitumor activity against mouse H22 cells xenografted in ICR mouse assessed as reduction in tumor weight at 10 mg/kg/day, iv for 21 days relative to control; design: scale not given: the % may be the effect or the level left
[18] = tested on: K562; test: Induction of mitochondrial membrane potential loss in human K562 cells assessed as intact mitochondrial membrane at 1 nM after 48 hrs by JC-1 dye-based flow cytometric analysis (RVB = 93.17%)
[19] = tested on: K562; test: Induction of mitochondrial membrane potential loss in human K562 cells assessed as intact mitochondrial membrane at 4 nM after 48 hrs by JC-1 dye-based flow cytometric analysis (RVB = 93.17%)

Sequence of Tubulin (Sus scrofa) (P02550 whole entry, looked up): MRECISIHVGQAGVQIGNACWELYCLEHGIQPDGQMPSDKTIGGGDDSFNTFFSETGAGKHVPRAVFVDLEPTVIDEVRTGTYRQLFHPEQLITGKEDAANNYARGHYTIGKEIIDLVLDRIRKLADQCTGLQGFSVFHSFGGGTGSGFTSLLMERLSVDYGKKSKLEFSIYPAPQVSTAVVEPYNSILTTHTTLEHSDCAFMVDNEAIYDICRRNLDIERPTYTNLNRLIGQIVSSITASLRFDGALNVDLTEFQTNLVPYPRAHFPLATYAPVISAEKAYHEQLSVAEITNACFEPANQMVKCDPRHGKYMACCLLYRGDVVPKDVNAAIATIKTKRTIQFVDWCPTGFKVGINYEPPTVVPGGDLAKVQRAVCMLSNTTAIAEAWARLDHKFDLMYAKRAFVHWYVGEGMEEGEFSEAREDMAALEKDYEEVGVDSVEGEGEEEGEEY
Sequence of Tubulin (Sus scrofa) (P02554 whole entry, looked up): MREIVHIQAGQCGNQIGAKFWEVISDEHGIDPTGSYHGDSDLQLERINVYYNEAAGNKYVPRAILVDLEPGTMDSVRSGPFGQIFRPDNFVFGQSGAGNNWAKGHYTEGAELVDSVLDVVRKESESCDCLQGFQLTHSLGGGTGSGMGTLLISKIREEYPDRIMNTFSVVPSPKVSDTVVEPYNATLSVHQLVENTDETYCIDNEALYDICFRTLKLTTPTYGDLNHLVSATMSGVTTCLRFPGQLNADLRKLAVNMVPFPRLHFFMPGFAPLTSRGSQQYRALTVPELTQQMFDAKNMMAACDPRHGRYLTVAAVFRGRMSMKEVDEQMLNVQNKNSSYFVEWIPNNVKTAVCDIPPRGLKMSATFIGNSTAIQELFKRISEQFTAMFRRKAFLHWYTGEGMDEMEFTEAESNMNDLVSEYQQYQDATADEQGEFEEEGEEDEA

IC50 [1]: 6 nM
IC50 [2]: 7 nM
IC50 [3]: 119 nM
IC50 [5]: 31 nM
inhibition [10]: 90.5%
SMILES: C=C(c1ccc2c(ccn2CO)c1)c1cc(C)nc2ccccc12
Ratio IC50 [4]: 13.2
Ratio IC50 [6]: 15.5
Activity [7]: Dose-dependent effect
IC50 [8]: 61 nM
Ratio IC50 [9]: 6.1
Activity [11]: 50.63%
Activity [12]: 45.79%
Activity [13]: Non-Toxic
Activity [14]: 25.7%
Activity [15]: 54.9%
Activity [16]: 72.8%
Activity [17]: 48.8%
Activity [18]: 70.66%
Activity [19]: 26.27%
